Columns and labels:
[1] = test system: Human immunodeficiency virus 1; assay: Antiviral activity against HIV1 3B infected in human MT4 cells assessed as inhibition of virus-induced cytopathic effect after 5 days by MTT assay; format: functional, organism-based; conditions: Human immunodeficiency virus 1, 3B, MT4, 120 h
In short: (§1)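 MT-4 cells spun 5 min at 1000 rpm, resuspended at 6 × 10⁵ cells/mL, then infected with HIV-1 IIIB or HIV-2 ROD at 100–300 CCID50. Test compounds were added as serial fivefold dilutions. After 5 days, viability was read by MTT reduction at 540 and 690 nm, using the median OD of three wells. EC50 is the concentration giving 50% protection against virus-induced cytotoxicity.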

[2] = test system: Human immunodeficiency virus 2; assay: Antiviral activity against HIV2 ROD infected in human MT4 cells assessed as inhibition of virus-induced cytopathic effect after 5 days by MTT assay; format: functional, organism-based; conditions: Human immunodeficiency virus 2, ISOLATE ROD, MT4, 120 h; in short: as §1
[3] = Cytotoxicity against human MT4 cells after 5 days by MTT assay; format: cell-based
In short: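 MT-4 cells at 6 × 10⁵ cells/mL were mock-infected with culture medium and exposed to serial fivefold dilutions of compound. After 5 days, viability was measured by MTT reduction at 540 and 690 nm, using the median OD of three wells. CC50 is the concentration reducing OD540 of the mock-infected control by 50%.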

[4] = Selectivity index, ratio of CC50 for human MT4 cells to EC50 for wild type HIV1 3B; format: toxicity, cell-based; conditions: read-out: Ratio CC50/EC50
In short: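 HIV-1 IIIB stock at 100–300 CCID50 was added to MT-4 cells at 6 × 10⁵ cells/mL, with serial fivefold compound dilutions and mock-infected wells run in parallel. Viability was read by MTT at 540 and 690 nm after 5 days, using the median OD of three wells. EC50 is 50% protection from HIV-induced cytotoxicity, and CC50 is a 50% reduction of mock-infected OD540. SI is CC50/EC50.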

[5] = test system: Human immunodeficiency virus 1; assay: Antiviral activity against HIV1 RES056 harboring reverse transcriptase K103N/Y181C mutant infected in human MT4 cells assessed as inhibition of virus-induced cytopathic effect after 5 days by MTT assay; format: functional, organism-based; conditions: Human immunodeficiency virus 1, RES056, MT4, 120 h
In short: (§2)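 MT-4 cells at 6 × 10⁵ cells/mL were infected with the double mutant HIV-1 RES056 (K103N+Y181C), with serial fivefold compound dilutions. After 5 days, viability was read by MTT at 540 and 690 nm, using the median OD of three wells. EC50 is 50% protection against virus-induced cytotoxicity, and CC50 is a 50% drop in OD540 of mock-infected cells. Fold resistance is the RES056 EC50 divided by the IIIB EC50.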

[6] = Selectivity index, ratio of CC50 for human MT4 cells to EC50 for HIV1 RES056 harboring reverse transcriptase K103N/Y181C RT mutant; format: toxicity, cell-based; conditions: read-out: Ratio CC50/EC50
[7] = test system: Human immunodeficiency virus 1; assay: Fold resistance, ratio of EC50 for HIV1 RES056 harboring reverse transcriptase K103N/Y181C RT mutant to EC50 for wild type HIV1 3B; format: functional; in short: as §2

Row | SMILES | EC50 [1] | EC50 [2] | CC50 at 120 h [3] | selectivity ratio [4] | EC50 [5] | selectivity ratio [6] | Ratio EC50 [7]
1 | Cc1cc(C)c(Nc2nc(N)nc(NC3CCN(Cc4ccc(C#N)cc4)CC3)n2)c(C)c1 | 0.00566 µM | > 3.26 µM | 3.26 µM | 576 | > 3.26 µM | < 1 | >575.8
2 | Cc1cc(C)c(Nc2nc(N)nc(NC3CCN(Cc4ccc(S(N)(=O)=O)cc4)CC3)n2)c(C)c1 | 0.00575 µM | > 19.9 µM | 19.9 µM | 3450 | 0.61 µM | 32 | 105.7
3 | Cc1cc(C)c(Nc2nc(N)nc(NC3CCN(Cc4ccc(S(C)(=O)=O)cc4)CC3)n2)c(C)c1 | 0.00555 µM | > 5.06 µM | 5.06 µM | 911 | 4.92 µM | 1 | 887.5
4 | Cc1cc(C)c(Nc2nc(N)nc(NC3CCN(Cc4ccccc4)CC3)n2)c(C)c1 | 0.0103 µM | > 23.6 µM | 23.6 µM | 2300 | 4.93 µM | 5 | 481.3
5 | Cc1cc(C)c(Nc2nc(N)nc(NC3CCN(Cc4ccc([N+](=O)[O-])cc4)CC3)n2)c(C)c1 | 0.00787 µM | > 3.46 µM | 3.46 µM | 439 | > 3.46 µM | < 1 | >439.1
6 | CNc1nc(Nc2c(C)cc(C)cc2C)nc(NC2CCN(Cc3ccncc3)CC2)n1 | 0.00725 µM | > 25.8 µM | 25.8 µM | 3560 | 0.55 µM | 47 | 76.4
7 | CCOC(=O)c1ccc(CN2CCC(Nc3nc(NC)nc(Nc4c(C)cc(C)cc4C)n3)CC2)cc1 | 0.0167 µM | > 4.95 µM | 4.95 µM | 297 | > 4.95 µM | < 1 | >297
8 | CNc1nc(Nc2c(C)cc(C)cc2C)nc(NC2CCN(Cc3ccc(C(N)=O)cc3)CC2)n1 | 0.00461 µM | > 27.4 µM | 27.4 µM | 5940 | 0.56 µM | 49 | 121.6
9 | CNc1nc(Nc2c(C)cc(C)cc2C)nc(NC2CCN(Cc3ccc(S(N)(=O)=O)cc3)CC2)n1 | 0.00699 µM | > 14.8 µM | 14.8 µM | 2120 | 0.51 µM | 29 | 72.7
10 | CNc1nc(Nc2c(C)cc(C)cc2C)nc(NC2CCN(Cc3ccc(S(C)(=O)=O)cc3)CC2)n1 | 0.00606 µM | > 9.64 µM | 9.64 µM | 1590 | 3.33 µM | 3 | 549.8
11 | COc1nc(Nc2c(C)cc(C)cc2C)nc(NC2CCN(Cc3ccncc3)CC2)n1 | 0.0133 µM | > 30.9 µM | 30.9 µM | 2320 | 1.48 µM | 21 | 111.1
12 | CCOC(=O)c1ccc(CN2CCC(Nc3nc(Nc4c(C)cc(C)cc4C)nc(OC)n3)CC2)cc1 | 0.0147 µM | > 8.48 µM | 8.48 µM | 577 | > 8.48 µM | < 1 | >576.6
13 | COc1nc(Nc2c(C)cc(C)cc2C)nc(NC2CCN(Cc3ccc(C(N)=O)cc3)CC2)n1 | 0.00864 µM | > 33.4 µM | 33.4 µM | 3870 | 1.11 µM | 30 | 128.3
14 | COc1nc(Nc2c(C)cc(C)cc2C)nc(NC2CCN(Cc3ccc(S(N)(=O)=O)cc3)CC2)n1 | 0.0106 µM | > 19.6 µM | 19.6 µM | 1850 | 0.94 µM | 21 | 88.2
15 | COc1nc(Nc2c(C)cc(C)cc2C)nc(NC2CCN(Cc3ccc(S(C)(=O)=O)cc3)CC2)n1 | 0.0119 µM | > 13.5 µM | 13.5 µM | 1130 | ≥ 1.59 µM | ≤ 8 | >=133.3
16 | CC(C)Nc1cccnc1N1CCN(C(=O)c2cc3cc(NS(C)(=O)=O)ccc3[nH]2)CC1.CS(=O)(=O)O [DELAVIRDINE MESYLATE] | 0.035 µM |  | > 36.2 µM | > 1030 | > 36.2 µM | ≥ 1 | >1033.6
17 | O=C1Nc2ccc(Cl)cc2[C@@](C#CC2CC2)(C(F)(F)F)O1 [EFAVIRENZ] | 0.00657 µM |  | > 6.34 µM | > 964 | 0.55 µM | > 12 | 83.6
18 | Cc1cc(C#N)cc(C)c1Oc1nc(Nc2ccc(C#N)cc2)nc(N)c1Br [ETRAVIRINE] |  |  |  |  |  | 817 | 15.5
19 | Cc1ccnc2c1NC(=O)c1cccnc1N2C1CC1 [NEVIRAPINE] |  |  | > 15 µM | > 75 | > 15 µM | ≥ 1 | >75
20 | Nc1ccn([C@H]2CC[C@@H](CO)O2)c(=O)n1 [ZALCITABINE] | 1.39 µM | 1.67 µM | > 94.7 µM | > 68 |  |  | 
21 | Cc1cn([C@H]2C[C@H](N=[N+]=[N-])[C@@H](CO)O2)c(=O)[nH]c1=O [ZIDOVUDINE] |  | 0.007 µM | ≥ 49.8 µM | ≥ 8300 | 0.01 µM | ≥ 4400 | 1.9

Reference: ChEMBL document CHEMBL2034927, “Design, synthesis, anti-HIV evaluation and molecular modeling of piperidine-linked amino-triazine derivatives as potent non-nucleoside reverse transcriptase inhibitors” (Bioorg Med Chem, 2012)
